ChEMBL document CHEMBL2010675, “Discovery of GS-9451: an acid inhibitor of the hepatitis C virus NS3/4A protease” (Bioorg Med Chem Lett, 2012)
≈ marks a conversion by molar mass, not a printed value.

Legend:
[1] = Thermodynamic solubility of the compound at pH 2.2; format: physicochemical; settings: buffer; for solubility thermodynamic: read-out: Therm_solubility
Hepatitis C virus [2] = assay: Antiviral activity against Hepatitis C virus genotype 1b infected in human Huh cells by luciferase reporter gene based replicon assay; format: functional, organism-based, Hepacivirus hominis
Summary of the method: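 EC50 from a cell-based assay in Huh-luc cells carrying a subgenomic HCV genotype 1b replicon, with luciferase reporter read-out.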

[3] = Thermodynamic solubility of the compound at pH 7.3; format: physicochemical; settings: buffer, read-out: Therm_solubility
[4] = Permeability from apical to basolateral side in human Caco2 cells; format: ADME, cell-based; settings: Caco-2, read-out: permeability
Hepatitis C virus [5] = assay: Inhibition of Hepatitis C virus genotype 1b NS3/4A protease; set-up: species or system Hepatitis C virus subtype 1b
[6] = Permeability from basolateral to apical side in human Caco2 cells; format: ADME, cell-based; settings: Caco-2, read-out: permeability

Structure (SMILES) | Therm_solubility [1] | EC50 (Hepatitis C virus [2]) [nM] | solubility thermodynamic [3] [µM] | Papp A→B [4] [×10⁻⁶ cm/s] | IC50 (Hepatitis C virus [5]) [nM] | Papp B→A [6] [×10⁻⁶ cm/s] | solubility thermodynamic [1] [µM]
CC[C@@H]1C[C@]1(NC(=O)[C@@H]1C[C@@H](Oc2cc(-c3csc(NC(C)C)n3)nc3c(Cl)c(OC)ccc23)CN1C(=O)[C@@H](NC(=O)O[C@@H]1C[C@@H]2C[C@@H]2C1)C(C)(C)C)C(=O)O | Insoluble(BLD) | 9 | 72 (≈ 58.4 µg/mL) | 7.3 | 1.4 | 25 | 
CC[C@@H]1C[C@]1(NC(=O)[C@@H]1C[C@@H](Oc2cc(-c3csc(NC(C)C)n3)nc3c(Cl)c(OC)ccc23)CN1C(=O)[C@@H](NC(=O)O[C@H]1C[C@@H]2[C@H](C1)C2(F)F)C(C)(C)C)C(=O)O |  | 5 | 57 (≈ 48.3 µg/mL) | 4.5 | 2.6 | 18 | 20 (≈ 16.9 µg/mL)
CC[C@@H]1C[C@]1(NC(=O)[C@@H]1C[C@@H](Oc2cc(-c3csc(NC(C)C)n3)nc3c(Cl)c(OC)ccc23)CN1C(=O)[C@@H](NC(=O)O[C@@H]1C[C@@H]2[C@H](C1)C2(F)F)C(C)(C)C)C(=O)O |  | 115 | 9 (≈ 7.63 µg/mL) | 6.8 | 5 | 49 | < 6
